For data set [1], the system named is Mus musculus. Description: Effect on liver histology in GalN/LPS-induced ICR mouse FHF liver injury model assessed as reversal of necrosis and inflammatory cell infiltration at 100 mg/kg, po administered 1 hr prior to GalN/LPS challenge measured after 6 hrs by hematoxylin/eosin-labeled microscopic analysis. The class given is functional, organism-based. The arrangement: dose 100 mg/kg. In a few lines:
(§1)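 Liver taken 6 h after challenge, fixed in 10% neutral-buffered formalin, paraffin-embedded, cut at 5 μm, H&E-stained. One pathologist scored random nonconsecutive fields blinded at 200×; n = 6−8.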

For data set [2], the system named is Mus musculus. The experiment in a line: Effect on serum TNF-alpha level in ICR mouse at 100 mg/kg, po after 1 hr by ELISA (reference value: 42.6 +/- 1.7 pg/ml). On the set-up: dose 100 mg/kg, route oral. Format: ADME, organism-based. To be noted: in vivo. In general terms: ELISA stands for enzyme-linked immunosorbent assay.
Data set [3] concerns Mus musculus. The experiment in a line: Effect on serum IL-6 level in ICR mouse at 100 mg/kg, po after 1 hr by ELISA (reference value: 73.3 +/- 13.1 pg/ml). The class given is ADME, organism-based. The arrangement: dose 100 mg/kg, route oral. To be noted: in vivo.
Data set [4] has as its system Mus musculus. Description: Protective effect in GalN/LPS-induced ICR mouse FHF liver injury model assessed as reduction in TRIF protein level at 100 mg/kg, po administered 1 hr prior to GalN/LPS challenge measured after 6 hrs by Western blotting analysis relative to vehicle-treated control. The class given is functional, organism-based. The arrangement: dose 100 mg/kg. In a few lines:
(§2)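 Oral pretreatment in olive oil 1 h before ip GalN (800 mg/kg)/LPS (40 μg/kg); liver harvested at 6 h and stored at −75 °C. SDS-PAGE and PVDF transfer used total extract (16−20 μg) for TLR4, MyD88, TRIF, IRAK-1, TRAF6 and IRAK-M, cytosolic (16 μg) for IκB, and nuclear (12 μg) for NF-κB p65. Blots were blocked in 5% milk, given primary antibody overnight at 4 °C, developed by ECL and quantified by densitometry as fold change; n = 6−8.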
In general terms: A western blot detects proteins with antibodies after separation by electrophoresis.

Data set [5] has as its system Mus musculus. Description: Effect on serum TNF-alpha level in GalN/LPS-induced ICR mouse FHF liver injury model at 100 mg/kg, po administered 1 hr prior to GalN/LPS challenge measured after 6 hrs by ELISA (reference value: 250.8 +/- 5.4 pg/ml). The class given is functional.
Data set [6] has as its system Mus musculus. Description: Protective effect in GalN/LPS-induced ICR mouse FHF liver injury model assessed as increase in I-kappaB protein level at 100 mg/kg, po administered 1 hr prior to GalN/LPS challenge measured after 6 hrs by Western blotting analysis relative to vehicle-treated control. The class given is functional, organism-based. The arrangement: dose 100 mg/kg. In a few lines: as §2

Data set [7] relates to Mus musculus. Description: Protective effect in GalN/LPS-induced ICR mouse FHF liver injury model assessed as reduction in TNF-alpha mRNA expression at 100 mg/kg, po administered 1 hr prior to GalN/LPS challenge measured after 6 hrs by RT-PCR analysis relative to vehicle-treated control. Format: functional, organism-based. The arrangement: dose 100 mg/kg. In a few lines: (§3)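 Oral pretreatment in olive oil 1 h before ip GalN (800 mg/kg)/LPS (40 μg/kg), with liver collected at 6 h. mRNA quantified by SYBR green real-time RT-PCR. Cycling: TNF-α 45 cycles (94/65/72 °C) and IL-6 32 cycles (94/58/72 °C). Levels normalized to β-actin by the Ct method. Mean ± SEM, n = 6−8.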

Data set [8] has as its system Mus musculus. Description: Protective effect in GalN/LPS-induced ICR mouse FHF liver injury model assessed as reduction in TLR4 protein level at 100 mg/kg, po administered 1 hr prior to GalN/LPS challenge measured after 6 hrs by Western blotting analysis relative to vehicle-treated control. On the set-up: dose 100 mg/kg. Format: functional, organism-based. In a few lines:
as §2

Data set [9] relates to Mus musculus. The experiment in a line: Protective effect in GalN/LPS-induced ICR mouse FHF liver injury model assessed as increase in IRAK-M protein level at 100 mg/kg, po administered 1 hr prior to GalN/LPS challenge measured after 6 hrs by Western blotting analysis relative to vehicle-treated control. The class given is functional, organism-based. The arrangement: dose 100 mg/kg. In a few lines: as §2

For data set [10], the system named is Mus musculus. The experiment in a line: Protective effect in GalN/LPS-induced ICR mouse FHF liver injury model assessed as reduction in NF-kappaB protein level at 100 mg/kg, po administered 1 hr prior to GalN/LPS challenge measured after 6 hrs by Western blotting analysis relative to vehicle-treated control. Format: functional, organism-based. On the set-up: dose 100 mg/kg. In a few lines:
as §2

Data set [11] relates to Mus musculus. The experiment in a line: Protective effect in GalN/LPS-induced ICR mouse FHF liver injury model assessed as reduction in TRAF6 protein level at 100 mg/kg, po administered 1 hr prior to GalN/LPS challenge measured after 6 hrs by Western blotting analysis relative to vehicle-treated control. The class given is functional, organism-based. The arrangement: dose 100 mg/kg. In a few lines: as §2

The subject of data set [12] is Mus musculus. The experiment in a line: Effect on liver histology in ICR mouse at 100 mg/kg, po after 1 hr by hematoxylin/eosin-labeled microscopic analysis relative to control. The class given is ADME, organism-based. The arrangement: dose 100 mg/kg, route oral. The note with it: in vivo. In a few lines: as §1
Data set [13] deals with Mus musculus. Description: Effect on serum IL-6 level in GalN/LPS-induced ICR mouse FHF liver injury model at 100 mg/kg, po administered 1 hr prior to GalN/LPS challenge measured after 6 hrs by ELISA (reference value: 654.1 +/- 19.7 pg/ml). Format: functional.
Data set [14] has as its system Mus musculus. The experiment in a line: Protective effect in po dosed GalN/LPS-induced ICR mouse FHF liver injury model assessed as survival administered 1 hr prior to GalN/LPS challenge measured up to 24 hrs. Format: functional, organism-based.
Data set [15] relates to Mus musculus. Description: Toxicity in ICR mouse assessed as survival at 100 mg/kg, po. The class given is organism-based. On the set-up: dose 100 mg/kg, route oral. To be noted: in vivo. In a few lines:
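One hour later they received intraperitoneal PBS vehicle in place of GalN/LPS. Survival was monitored up to 24 h, with 10 mice per survival group, alongside vehicle-only controls.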

Data set [16] relates to Mus musculus. Description: Protective effect in GalN/LPS-induced ICR mouse FHF liver injury model assessed as reduction in IL-6 mRNA expression at 100 mg/kg, po administered 1 hr prior to GalN/LPS challenge measured after 6 hrs by RT-PCR analysis relative to vehicle-treated control. The class given is functional, organism-based. The arrangement: dose 100 mg/kg. In a few lines:
as §3

Data set [17] has as its system Mus musculus. The experiment in a line: Effect on serum ALT level in GalN/LPS-induced ICR mouse FHF liver injury model at 100 mg/kg, po administered 1 hr prior to GalN/LPS challenge measured after 6 hrs (reference value: 2704 +/- 244.2 U/L). The class given is functional.
Data set [18] concerns Mus musculus. Description: Effect on serum ALT level in ICR mouse at 100 mg/kg, po after 1 hr (reference value: 57.4 +/- 8.8 U/L). The class given is ADME, organism-based. The arrangement: dose 100 mg/kg, route oral. To be noted: in vivo.
Data set [19] concerns Mus musculus. The experiment in a line: Protective effect in GalN/LPS-induced ICR mouse FHF liver injury model assessed as reduction in IRAK1 protein level at 100 mg/kg, po administered 1 hr prior to GalN/LPS challenge measured after 6 hrs by Western blotting analysis relative to vehicle-treated control. Format: functional, organism-based. On the set-up: dose 100 mg/kg. In a few lines: as §2

For data set [20], the system named is Mus musculus. The experiment in a line: Protective effect in GalN/LPS-induced ICR mouse FHF liver injury model assessed as reduction in MyD88 protein level at 100 mg/kg, po administered 1 hr prior to GalN/LPS challenge measured after 6 hrs by Western blotting analysis relative to vehicle-treated control. The class given is functional, organism-based. The arrangement: dose 100 mg/kg. In a few lines: as §2

The source made the active and inactive calls. The calls are words filed in the database; no cut-off is given here.

For `C=C(C)[C@@H]1CC[C@]2(C)CC[C@]3(C)[C@H](CC[C@@H]4[C@@]5(C)CC[C@H](O)C(C)(C)[C@@H]5CC[C@]43C)[C@@H]12` [LUPEOL], the result with Mus musculus [1], in the data set on Mus musculus [6], in the data set with Mus musculus [7], in the data set on Mus musculus [8], in the data set with Mus musculus [9] and with Mus musculus [10] was Active. Besides, the outcome with Mus musculus [11], in the data set with Mus musculus [16], in the data set with Mus musculus [19] and in the data set with Mus musculus [20] was Active. For the same compound, the Activity with Mus musculus [2] is 41 pg/mL; in the data set with Mus musculus [3] it was 75.1 pg/mL; in the data set with Mus musculus [5] it was 109 pg/mL; in the data set with Mus musculus [12], “Non-toxic”; in the data set with Mus musculus [13] it was 108.8 pg/mL; with Mus musculus [14] it was “Dose-dependent effect”. In addition, the Activity result in the data set on Mus musculus [15] was “Non-toxic”; with Mus musculus [17], 682 U/L; with Mus musculus [18], 58.1 U/L. Also, in the data set with Mus musculus [4], the outcome was inactive.

(Values after ChEMBL document CHEMBL3351511, “Protective effects of lupeol against D-galactosamine and lipopolysaccharide-induced fulminant hepatic failure in mice” (J Nat Prod, 2014).)
